Source: ChEMBL document CHEMBL5674890, “Selective inhibition of CBP/p300 HAT by A-485 results in suppression of lipogenesis and hepatic gluconeogenesis” (Cell Death Dis, 2020)
Active and inactive are the calls of the source. No cut-off for these calls is given here.

How the values were obtained:
[1] = test system: Mus musculus; test: Inhibition of lipogenesis in C57BL/6 mouse supplemented with high-fat diet assessed as decrease in PPARgamma protein expression at 20 mg/kg/day, ip administered for 1 week measured measured by western blot analysis; assay type: functional, organism-based; conditions: time 1.0 weeks
Summary of the method: (§1)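 Male C57BL/6 mice were fed high-fat diet for 14 weeks from 5 weeks of age, then injected ip with 20 mg·kg−1·day−1 for 7 days or given vehicle. Epididymal and inguinal WAT were weighed, examined by H&E, and analysed. Transcripts were measured by Trizol/SYBR Green RT-qPCR; proteins by western blot. n = 5–9; mean ± SEM.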

[2] = test system: Mus musculus; test: Anti-obesity activity in C57BL/6 mouse supplemented with high fat diet assessed as improvement in glucose tolerance at 20 mg/kg/day, ip administered for 1 week measured by intraperitoneal glucose tolerance test; assay type: functional, organism-based; conditions: time 1.0 weeks
Summary of the method: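 High-fat diet mice (male C57BL/6, 14 weeks on HFD from 5 weeks of age), ip 20 mg·kg−1·day−1 for 7 days. 16 h fast, then glucose 2 g/kg body weight ip; blood glucose tracked during the test.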

[3] = test system: Mus musculus; test: Inhibition of lipogenesis in C57BL/6 mouse supplemented with normal chow diet assessed as effect on CPT1alpha mRNA expression at 20 mg/kg/day, ip administered for 1 week measured by RT-qPCR assay; assay type: functional, organism-based; conditions: time 1.0 weeks
Summary of the method: (§2)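 Eight-week-old male C57BL/6 mice on normal chow were given 20 mg·kg−1·day−1 ip daily for 7 days or vehicle. Epididymal WAT was collected. Lipogenic, adipogenic and fatty-acid-oxidation transcripts were quantified by Trizol extraction and SYBR Green RT-qPCR. FAS, ACC, PPARγ and C/EBPα protein were assessed by western blot. n = 5–9; mean ± SEM.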

[4] = test system: Mus musculus; test: Anti-obesity activity in C57BL/6 mouse supplemented with high fat diet assessed as decrease in body weight at 20 mg/kg/day, ip administered for 1 week; assay type: functional, organism-based; conditions: time 1.0 weeks
Summary of the method: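 Male C57BL/6 mice fed high-fat diet for 14 weeks from 5 weeks of age, then ip 20 mg·kg−1·day−1 for 7 days. Body weight, EchoMRI lean/fat mass, and random or 16 h-fasted blood glucose recorded, as the line states.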

[5] = test system: Mus musculus; test: Inhibition of lipogenesis in C57BL/6 mouse supplemented with normal chow diet assessed as decrease in ACC protein expression at 20 mg/kg/day, ip administered for 1 week measured by western blot analysis; assay type: functional, organism-based; conditions: time 1.0 weeks; summary of the method: as §2
[6] = test system: Hepatocyte; test: Inhibition of glucogenesis in mouse primary hepatocytes stimulated with 100 uM 8-Br-cAMP assessed as effect on FOXO1 mRNA expression at 3 uM measured after 8 hrs by RT-qPCR assay; assay type: functional, cell-based
Summary of the method: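 Primary mouse hepatocytes treated with 3 μM compound and 100 μM 8-Br-cAMP for 8 h. Trizol RNA, SYBR Green RT-qPCR of the named transcript. Mean ± SEM, three independent experiments.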

[7] = test system: Hepatocyte; test: Inhibition of glucogenesis in mouse primary hepatocytes stimulated with 100 uM 8-Br-cAMP assessed as decrease in G6Pc mRNA expression at 3 uM in combination with 2 mM metformin measured by RT-qPCR assay; assay type: functional, cell-based
Summary of the method: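 Primary mouse hepatocytes given 3 μM compound with 2 mM metformin in the presence of 100 μM 8-Br-cAMP. Gluconeogenic gene mRNA measured by SYBR Green RT-qPCR. Mean ± SEM, three independent experiments.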

[8] = test system: HepG2; test: Inhibition of glucogenesis in human HepG2 cells stimulated with 8-Br-cAMP at 3 uM assessed as effect on change in CBP/CREB interaction measured by coimmunoprecipitation analysis; assay type: functional, cell-based
Summary of the method: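 HepG2 cells treated with 3 μM compound. CREB association with CBP and TORC2 assessed by coimmunoprecipitation (antibody 2 h, protein A/G beads overnight at 4 °C) and western blot.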

[9] = test system: Mus musculus; test: Inhibition of lipogenesis in C57BL/6 mouse supplemented with normal chow diet assessed as decrease in LPL mRNA expression at 20 mg/kg/day, ip administered for 1 week measured measured by RT-qPCR assay; assay type: functional, organism-based; conditions: time 1.0 weeks; summary of the method: as §2
[10] = test system: Hepatocyte; test: Inhibition of glucogenesis in mouse primary hepatocytes stimulated with 100 uM 8-Br-cAMP assessed as decrease in FBP mRNA expression at 3 uM measured after 8 hrs by RT-qPCR assay
[11] = test system: Mus musculus; test: Inhibition of hepatic lipogenesis in C57BL/6 mouse supplemented with high fat diet assessed as decrease in total cholesterol level at 20 mg/kg/day, ip administered for 1 week; assay type: functional, organism-based; conditions: time 1.0 weeks
Summary of the method: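 Male C57BL/6 mice received ip A-485 at 20 mg·kg−1·day−1 for 7 days, versus vehicle. NCD mice were 8 weeks old. HFD mice had been on high-fat diet for 14 weeks from 5 weeks of age. Liver triglyceride and total cholesterol content was determined. n = 5–9; mean ± SEM.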

[12] = test system: Mus musculus; test: Anti-obesity activity in 16 hrs fasted C57BL/6 mouse supplemented with normal chow diet assessed as decrease in blood glucose level at 20 mg/kg/day, ip administered for 1 week measured after 30 mins by intraperitoneal glucose tolerance test; assay type: functional, organism-based; conditions: time 1.0 weeks
Summary of the method: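 Male C57BL/6 mice on normal chow, 8 weeks old, given 20 mg·kg−1·day−1 ip daily for 7 days. After 16 h fasting, glucose 2 g/kg body weight ip; blood glucose read during the test. Mean ± SEM, n = 5–9; t test or ANOVA, P < 0.05.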

[13] = test system: Hepatocyte; test: Inhibition of lipogenesis in mouse primary hepatocytes assessed as decrease in FAS protein expression at 3 uM in presence of 100 nM insulin and 5 to 25 mM glucose measured after 18 hrs by western blot analysis; assay type: functional, cell-based
[14] = test system: Adipocyte; test: Inhibition of lipogenesis in mouse adipocytes isolated stromal vascular cells assessed as decrease in FAS protein expression measured after 24 hrs by western blot analysis; assay type: functional, cell-based
[15] = test system: Hepatocyte; test: Inhibition of glucogenesis in mouse primary hepatocytes stimulated with 100 uM 8-Br-cAMP assessed as decrease in PEPCK mRNA expression at 3 uM measured after 8 hrs by RT-qPCR assay
[16] = organism: Mus musculus; test: Inhibition of glucogenesis in mouse assessed as decrease in hepatic C/EBPalpha protein expression measured by western blot analysis; assay type: functional, organism-based
Summary of the method: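 Livers from vehicle- or treated mice (ip 20 mg·kg−1·day−1 for 7 days) homogenized in lysis buffer; FOXO1 and C/EBPα analysed by western blot.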

[17] = test system: Hepatocyte; test: Inhibition of lipogenesis in mouse primary hepatocytes assessed as decrease in ACC protein expression at 3 uM in presence of 100 nM insulin and 5 to 25 mM glucose measured after 18 hrs by western blot analysis; assay type: functional, cell-based
[18] = test system: Mus musculus; test: Inhibition of lipogenesis in C57BL/6 mouse supplemented with normal chow diet assessed as effect on MCAD mRNA expression at 20 mg/kg/day, ip administered for 1 week measured by RT-qPCR assay; assay type: functional, organism-based; conditions: time 1.0 weeks; summary of the method: as §2
[19] = test system: Mus musculus; test: Inhibition of lipogenesis in C57BL/6 mouse supplemented with high-fat diet assessed as decrease in ACC mRNA expression at 20 mg/kg/day, ip administered for 1 week measured by RT-qPCR assay; assay type: functional, organism-based; conditions: time 1.0 weeks; summary of the method: as §1

Question: For `CNC(=O)Nc1ccc2c(c1)CCS21OC(=O)N(CC(=O)N(Cc2ccc(F)cc2)[C@@H](C)C(F)(F)F)C1=O` (some centres undefined), which inhibition [1] is on record?
Answer: Active

Question: And the Activity [2]?
Answer: Active

Question: What about the inhibition [3] of the same compound?
Answer: inactive

Question: What about the Activity [4] of the same compound?
Answer: Active

Question: What about the inhibition [5] of the same compound?
Answer: Active

Question: What about the inhibition [6] of the same compound?
Answer: inactive

Question: And the inhibition [7]?
Answer: Active

Question: And the inhibition [8]?
Answer: inactive

Question: What about the inhibition [9] of the same compound?
Answer: Active

Question: And the inhibition [10]?
Answer: Active

Question: And the inhibition [11]?
Answer: Active

Question: And the Activity [12]?
Answer: Active

Question: What about the inhibition [13] of the same compound?
Answer: Active

Question: What about the inhibition [14] of the same compound?
Answer: Active

Question: What about the inhibition [15] of the same compound?
Answer: Active

Question: And the inhibition [16]?
Answer: Active

Question: And the inhibition [17]?
Answer: Active

Question: And the inhibition [18]?
Answer: inactive

Question: What about the inhibition [19] of the same compound?
Answer: Active
